Published values gathered from unrelated publications.
Protocols differ between the studies behind these lines.
Sample: plasma

species | route | dose | setting | AUC(0-inf) | Structure (SMILES)
male Sprague-Dawley rat | oral | 8 mg/kg | single dose | 1950 ng·h/mL | CCCc1nc2c(C)cc(-c3nc4ccccc4n3C)cc2n1Cc1ccc(-c2ccccc2C(=O)O)cc1
male Sprague-Dawley rat | oral | 36 mg/kg |  | 3320 ng·h/mL | C1=C/COCc2cc(ccc2OCCN2CCCC2)Nc2nccc(n2)-c2cccc(c2)COC/1
Sprague-Dawley rat | intravenous | 1 mg/kg | single dose | 4470 ng·h/mL | C[C@H]1Oc2cc(cnc2N)-c2c(nn(C)c2C#N)CN(C)C(=O)c2ccc(F)cc21
Sprague-Dawley rat | oral | 40 mg/kg |  | 10200 ng·h/mL | CC[C@@H]([C@H](C)O)n1ncn(-c2ccc(N3CCN(c4ccc(OC[C@@H]5CO[C@@](Cn6cncn6)(c6ccc(F)cc6F)C5)cc4)CC3)cc2)c1=O
female Sprague-Dawley rat | intravenous | 5 mg/kg |  | 30.7 ng·h/mL | COc1ccc(N(Cc2csc(-c3ccccc3)n2)C(=O)CCCCCC(=O)NO)cc1
female Wistar rat | oral | 1 mg/kg | single dose | 50200 ng·h/mL | CC(=O)O[C@@H]1CC[C@@]2(C)[C@@H](CC[C@]3(C)[C@@H]2C(=O)C=C2[C@@H]4[C@@H](C)[C@H](C)CC[C@]4(C)CC[C@]23C)[C@@]1(C)C(=O)O
male Sprague-Dawley rat | oral | 40 mg/kg |  | 305 ng·h/mL | COc1nc(-c2cccc(-c3ccccc3)c2C)ccc1CNCCNC(=O)CCCCCCCCCCC(=O)N1CCN(CCNC(=O)c2cc3c(=O)n4cccc(C)c4nc3n(CCc3cccs3)c2=N)CC1
male Sprague-Dawley rat | oral | 80 mg/kg |  | 4.33 ng·h/mL | C[C@@]12C[C@@]3(O)O[C@@H](O1)[C@]1(COC(=O)c4ccccc4)[C@H]3C[C@@]12O[C@@H]1O[C@H](CO)[C@@H](O)[C@H](O)[C@H]1O
male Sprague-Dawley rat | oral | 10 mg/kg | single dose | 38.9 ng·h/mL | CONC(=O)c1cccc2c1cc(C)n2-c1nc2c(c(NCc3ccccc3)n1)CCCN2
male Sprague-Dawley rat | oral | 5 mg/kg | single dose | 0.199 µM·h | Cc1nc(Nc2ncc(C(=O)Nc3c(C)cccc3Cl)s2)cc(N2CCN(CCO)CC2)n1
male Sprague-Dawley rat | oral | 3 mg/kg |  | 349 ng·h/mL | O=C1CCC(N2Cc3cc(C4CCN(Cc5ccccc5)CC4)ccc3C2=O)C(=O)N1 (stereo not drawn)
male Sprague-Dawley rat | oral | 10 mg/kg |  | 271 ng·h/mL | C[C@H]1[C@@H](O)O[C@@H]2O[C@@]3(C)CC[C@H]4[C@H](C)CC[C@@H]1[C@@]24OO3
male Sprague-Dawley rat | oral | 10 mg/kg |  | 8730 ng·h/mL | CCN(CC)Cc1ccc2cc(COC(=O)Nc3ccc(C(=O)NO)cc3)ccc2c1
male Sprague-Dawley rat | intravenous | 11.25 mg/kg |  | 32700 ng·h/mL | Cn1c(=O)c2[nH]cnc2n(C)c1=O
male Sprague-Dawley rat | oral | 5 mg/kg |  | 2160 ng·h/mL | COc1cc(-c2cc(C(C)=O)n3ccccc23)c(OC)cc1Cn1ccnc1
